Molecules are shown by their SMILES.

Experimental findings from ChEMBL document CHEMBL1143371, “2-Aminoimidazoles inhibitors of TGF-beta receptor 1” (Bioorg Med Chem Lett, 2009) are described below.

The target in data set [1] is Mitogen-activated protein kinase 14 (Homo sapiens, UniProt Q16539). As to the kind of experiment: Inhibition of p38alpha.
Data set [2] is described as follows: Half life in iv dosed Sprague-Dawley rat. It counts as ADME, organism-based. The settings on record: in vivo. The gist of the method: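 Half-life was measured in fasted male Sprague–Dawley rats and is the mean of 4 iv experiments. Depending on the compound, the vehicle was 20% captisol or NMP/H₂O (1/1).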
Data set [3] concerns the target T1, TGF-beta receptor type-1 (Homo sapiens, UniProt P36897).
T1 sequence (P36897 whole entry): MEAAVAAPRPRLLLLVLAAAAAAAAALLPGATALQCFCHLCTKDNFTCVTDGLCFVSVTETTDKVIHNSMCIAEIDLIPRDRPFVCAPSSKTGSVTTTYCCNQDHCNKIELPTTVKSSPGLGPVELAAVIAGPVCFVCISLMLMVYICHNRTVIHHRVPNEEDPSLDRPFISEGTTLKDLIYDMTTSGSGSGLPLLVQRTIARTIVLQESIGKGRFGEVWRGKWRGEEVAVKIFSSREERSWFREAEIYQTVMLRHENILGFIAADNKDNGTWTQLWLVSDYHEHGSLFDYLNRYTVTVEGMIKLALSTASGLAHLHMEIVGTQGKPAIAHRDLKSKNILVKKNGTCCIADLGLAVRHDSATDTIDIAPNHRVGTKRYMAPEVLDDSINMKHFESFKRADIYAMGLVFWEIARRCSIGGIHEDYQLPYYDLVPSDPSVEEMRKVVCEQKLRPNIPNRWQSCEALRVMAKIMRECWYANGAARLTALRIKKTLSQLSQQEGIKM
As to the kind of experiment: Inhibition of TGFBR1 transfected in human HepG2 cells after 24 hrs by plasminogen activator inhibitor-luciferase reporter gene assay. It counts as cell-based.

Data set [4] addresses T1, TGF-beta receptor type-1. As to the kind of experiment: Binding affinity to human TGFBR1.
The nature of data set [5]: Bioavailability in iv and po dosed Sprague-Dawley rat. The format is ADME, organism-based. The settings on record: in vivo. The method in brief:
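Fasted male Sprague–Dawley rats were dosed iv and po. […] Depending on the compound, the vehicle was 20% captisol or NMP/H₂O (1/1).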

Mitogen-activated protein kinase 14, sequence (Q16539 whole entry): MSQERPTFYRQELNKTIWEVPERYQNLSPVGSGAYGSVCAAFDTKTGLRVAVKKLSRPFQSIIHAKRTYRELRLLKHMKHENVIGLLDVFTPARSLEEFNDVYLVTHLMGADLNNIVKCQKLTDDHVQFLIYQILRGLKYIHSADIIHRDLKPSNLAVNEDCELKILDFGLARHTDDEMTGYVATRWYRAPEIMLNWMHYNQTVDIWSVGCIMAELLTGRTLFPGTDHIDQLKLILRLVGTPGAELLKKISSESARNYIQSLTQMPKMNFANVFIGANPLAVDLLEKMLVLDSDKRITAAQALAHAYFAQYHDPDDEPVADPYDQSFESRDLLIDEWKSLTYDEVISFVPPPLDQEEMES

Usually EC50 stands for the midpoint of the concentration-response curve. Read a low EC50 as greater potency. What is called half-life is the time needed for the level to fall by half in the phase considered. A lower half-life goes with rapid decline. Usually Ki stands for the dissociation constant of the complex between target and ligand, obtained from inhibition or displacement. Read a high Ki as weaker binding. The bioavailability is dose-corrected exposure relative to a reference, in per cent. A low value points to poor availability. Turning to `CC(=O)Nc1nc(-c2cccc(C)n2)c(-c2ccc3ncnn3c2)[nH]1`, the results for the EC50 (in data set [1]; at TGF-beta receptor type-1 [3]) were 57.8 µM and 0.165 µM, respectively. In addition, the half-life in data set [2] is 7.1 h. The compound further displayed a Ki at TGF-beta receptor type-1 [4] of 0.00295 µM. Also, the bioavailability in data set [5] was 100%.
Take `COCC(=O)Nc1nc(-c2ccc(F)c(C)n2)c(-c2ccc3nccnc3c2)[nH]1`: the EC50 came out at 15 µM in data set [1] and 0.061 µM on TGF-beta receptor type-1 [3]. On TGF-beta receptor type-1 [4], this compound had a Ki of 0.0072 µM.
Consider `Cc1nc(-c2nc(N3CCN(C)CC3)[nH]c2-c2ccc3ncnn3c2)ccc1F`, for which the EC50 in data set [1] was 10.9 µM; on TGF-beta receptor type-1 [3] it was 0.344 µM. The affinity on TGF-beta receptor type-1 [4], expressed as Ki, was 0.0164 µM.
Take `CC(=O)N1CCN(c2nc(-c3ccc(F)c(C)n3)c(-c3ccc4ncnn4c3)[nH]2)CC1`: the half-maximal effective concentration (EC50) in data set [1] was determined as 14.2 µM; at TGF-beta receptor type-1 [3], 1.22 µM. For the same compound, at TGF-beta receptor type-1 [4], the Ki came to 0.0152 µM.
Turning to `Cc1nc(-c2nc(N3CCN(S(C)(=O)=O)CC3)[nH]c2-c2ccc3ncnn3c2)ccc1F`, the EC50 was found to be 41.2 µM in data set [1] and 0.414 µM at TGF-beta receptor type-1 [3]. Also, affinity at TGF-beta receptor type-1 [4] was put at a Ki of 0.003 µM.
`COCCC(=O)Nc1nc(-c2ccc(F)c(C)n2)c(-c2ccc3nccnc3c2)[nH]1`: the EC50 in data set [1] was 14.8 µM; at TGF-beta receptor type-1 [3], 0.148 µM. In addition, in data set [2], the half-life is 13.2 h. Moreover, the Ki at TGF-beta receptor type-1 [4] was 0.019 µM. In data set [5], this compound gave a bioavailability of 41%.
One may read the IC50 as the midpoint of a concentration-inhibition curve. A higher IC50 goes with weaker potency in that assay. Take `Cc1nc(-c2nc(N)[nH]c2-c2ccc3nccnc3c2)ccc1F`: the concentration for half-maximal inhibition (IC50) in data set [1] came out at 12.5 µM; at TGF-beta receptor type-1 [3] it was 0.0335 µM. In data set [2], this compound gave a half-life of 0.6 h. For the same compound, affinity on TGF-beta receptor type-1 [4] was put at a Ki of 0.0007 µM. Further, in data set [5], the bioavailability worked out at 28%.
`Cc1nc(-c2nc(N3CCCCC3)[nH]c2-c2ccc3ncnn3c2)ccc1F` came in with a Ki at TGF-beta receptor type-1 [4] of 0.0532 µM.
Still for that read-out and setting: as for `Cc1nc(-c2nc(NC(=O)C(C)C)[nH]c2-c2ccc3nccnc3c2)ccc1F`, the figure is above 28 µM.
With `CC(=O)Nc1nc(-c2ccc(F)c(C)n2)c(-c2ccc3ncnn3c2)[nH]1`, the EC50 in data set [1] was 28.1 µM; on TGF-beta receptor type-1 [3] it was 0.111 µM. Further, the affinity on TGF-beta receptor type-1 [4] corresponds to a Ki of 0.00207 µM.
As to `CC(=O)Nc1nc(-c2ccc(F)c(C)n2)c(-c2ccc3nccnc3c2)[nH]1`, the EC50 in data set [1] amounted to 14.8 µM; on TGF-beta receptor type-1 [3], 0.18 µM. Moreover, in data set [2], the half-life was 7.8 h. In data set [5], this compound yielded a bioavailability of 66%.
As to `Cc1cccc(-c2nc(N)sc2-c2ccc3nccnc3c2)n1`, the EC50 was 22 µM in data set [1] and 0.08 µM at TGF-beta receptor type-1 [3]. In data set [2], this compound gave a half-life of 7.4 h. In addition, at TGF-beta receptor type-1 [4], the Ki turned out to be 0.00033 µM. The compound also displayed a bioavailability in data set [5] of 87%.
As for `Cc1nc(-c2nc(N3CCOCC3)[nH]c2-c2ccc3ncnn3c2)ccc1F`, the EC50 in data set [1] stood at 46.3 µM; on TGF-beta receptor type-1 [3], 0.513 µM. The half-life in data set [2] was 0.4 h. In addition, the Ki at TGF-beta receptor type-1 [4] came out at 0.015 µM. In data set [5], this compound displayed a bioavailability of 25%.
With `CCC(=O)Nc1nc(-c2ccc(F)c(C)n2)c(-c2ccc3nccnc3c2)[nH]1`, the figures for the EC50 (in data set [1]; at TGF-beta receptor type-1 [3]) were 13.5 µM and 0.156 µM, respectively. Further, at TGF-beta receptor type-1 [4], the Ki amounted to 0.0088 µM.
